What was measured:
[1] = species on record: Rattus norvegicus; experiment: […] on [Ca2+] release from the intracellular stores of permealized hepatocytes; assay type: functional; settings: Hepatocyte
Outline: (§1)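 Permeabilized rat hepatocytes loaded with 45Ca2+ to steady state (5 min, 37 °C) in cytosol-like medium pH 7.0 with ATP 1.5 mM, creatine phosphate 5 mM, creatine phosphokinase 5 units/mL, FCCP 10 µM. Thapsigargin (1.25 µM) added, agonist 30 s later, store Ca2+ measured by rapid filtration after 60 s. Four-parameter logistic fit gives EC50, Hill slope, maximal release; three experiments.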

[2] = test system: Hepatocyte; experiment: Hill coefficient for the effect on [Ca2+] release from the intracellular stores of permealized hepatocytes; assay type: cell-based; outline: as §1
[3] = Ratio to Ins(1,4,5)P3, for the effect on [Ca2+] release from the intracellular stores of permealized hepatocytes (ratio greater than 1 denotes greater potency and less than -1 denotes lesser potency); assay type: functional, Hepatocyte
[4] = Hill coefficient, measured using equilibrium competition binding with [3H]Inositol(1,4,5)P3
[5] = Binding affinity towards rat liver membrane, measured using equilibrium competition binding with [3H]Inositol(1,4,5)P3
[6] = species on record: Rattus norvegicus; experiment: Fraction of total [Ca2+] stores released by a maximal concentration of the compound; assay type: functional; outline: as §1
[7] = Ratio to Ins(1,4,5)P3 was measured(ratio greater than 1 denotes greater affinity and less than -1 denotes lesser affinity)

Row | Compound | EC50 [1] | Hill coefficient [2] | Ratio [3] | Hill coefficient [4] | Kd [5] | Max response [6] | Ratio [7]
1 | O=P(O)(O)O[C@H]1CO[C@@H]2[C@H](O)[C@@H](OP(=O)(O)O)[C@H](OP(=O)(O)O)[C@@H](O)[C@@H]2OC1 | 1230 nM | 2.9 | -14 | 1.12 | 62 nM | 59% | -14
2 | O=P(O)(O)O[C@@H]1CO[C@@H]2[C@H](O)[C@@H](OP(=O)(O)O)[C@H](OP(=O)(O)O)[C@@H](O)[C@@H]2OC1 | 1650 nM | 2.61 | -18 | 1.01 | 98 nM | 59% | -21
3 | Nc1ncnc2c1ncn2[C@@H]1O[C@H](CO)[C@@H](O[C@H]2O[C@H](CO)[C@@H](OP(=O)(O)O)[C@H](OP(=O)(O)O)[C@H]2O)[C@H]1OP(=O)(O)O [ADENOPHOSTIN A] | 9.2 nM | 2.99 | 9.8 | 1.17 | 0.55 nM | 49% | 8.3
4 | O=P(O)(O)O[C@@H]1[C@H](O)[C@H](O)[C@@H](OP(=O)(O)O)[C@H](OP(=O)(O)O)[C@H]1O [INS(1,4,5)P3] | 90 nM | 1.48 | 1 | 1.16 | 4.56 nM | 59% | 1

— ChEMBL document CHEMBL1134512, “Bicyclic analogues of D-myo-inositol 1,4,5-trisphosphate related to adenophostin A: synthesis and biological activity” (J Med Chem, 2001)
